Bioassay records (PubChem)
hERG protect – hERG rescue from dofetilide block, primary screen, cell-based, CHO-hERG, FluxOR thallium flux, dofetilide IC70 | dofetilide IC70 present | activation (rescue from dofetilide block), less the hit threshold, % at 10 µM | 310,000 tested, 0.51% active | AID 1511, 2009;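 active means activation above the mean of controls blocked by dofetilide plus 5 SD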;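 further: thallium influx through hERG after potassium depolarization seen as dye fluorescence rise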
Cl transport mod – KCC2 cotransporter modulators, thallium flux, primary screen, cell-based, HEK293 KCC2, FluoZin-2 fluorescence, MLSMR; B-score of Tl+ flux slope (higher = more flux/activation; lower = inhibition) at 10 µM; KCC2 cells, thallium flux FluoZin-2 fluorescence; 190,000 tested, 2.2% active;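 active means thallium flux slope and its plate-corrected score both differing from the plate sample mean at a set confidence after two filtering rounds, in either direction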;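 further: slope of fluorescence scaled to starting intensity during 10 to 20 s after thallium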
Mot1-301 SUMO – yeast Mot1-301 growth rescue at high temperature, primary screen, SUMOylation pathway inhibitor project, S. cerevisiae, ATP luminescence, 38.5C; S. cerevisiae Mot1-301 growth rescue; percent above DMSO median, 100 means doubled; growth rescue, % at 18.8 µM; 320,000 tested, 1% active; AID 2716, 2010;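 active means every valid replicate shows activation above 250% relative to neutral control wells; inactive means the rest, any valid replicate at or below 250%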
KCNQ1 pot – potentiators or activators of KCNQ1 channel, primary screen, cell-based, thallium flux, high-throughput. Potassium voltage-gated channel subfamily KQT member 1 (Homo sapiens), P51787. B-score at 10 µM. CHO-K1 KCNQ1, thallium flux FluxOR fluorescence; active compounds read high. AID 2648, 2010. 310,000 tested, 0.35% active;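 active means fluorescence ratio B-score, a plate-corrected score, at least three library SD, with initial intensity B-score within 5 SD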
Target sequence (P51787 whole entry, looked up): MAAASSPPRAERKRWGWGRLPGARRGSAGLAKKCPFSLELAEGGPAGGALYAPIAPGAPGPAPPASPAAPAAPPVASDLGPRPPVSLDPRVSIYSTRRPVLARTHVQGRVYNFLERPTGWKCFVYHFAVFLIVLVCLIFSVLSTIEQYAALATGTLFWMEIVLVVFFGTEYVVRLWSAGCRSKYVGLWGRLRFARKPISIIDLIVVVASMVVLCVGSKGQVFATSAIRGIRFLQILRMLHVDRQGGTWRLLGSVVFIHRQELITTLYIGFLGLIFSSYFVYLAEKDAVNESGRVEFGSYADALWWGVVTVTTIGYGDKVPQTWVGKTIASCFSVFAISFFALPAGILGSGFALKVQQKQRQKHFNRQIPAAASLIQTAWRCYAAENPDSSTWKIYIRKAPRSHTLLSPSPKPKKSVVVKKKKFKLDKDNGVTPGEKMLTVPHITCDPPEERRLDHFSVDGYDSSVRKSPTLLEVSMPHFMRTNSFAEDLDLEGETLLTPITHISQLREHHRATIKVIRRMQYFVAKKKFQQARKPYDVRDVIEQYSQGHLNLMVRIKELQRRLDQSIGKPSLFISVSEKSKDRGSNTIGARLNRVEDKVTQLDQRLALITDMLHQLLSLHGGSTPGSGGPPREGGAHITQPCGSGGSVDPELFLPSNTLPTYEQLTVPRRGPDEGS
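System: CHO-K1 cells stably expressing KCNQ1 / Medium: assay buffer for compound exposure, DMSO matched across wells / Reagent: thallium- and potassium-containing depolarizing buffer / Compound: one concentration, matched DMSO / Incubation: 20 min compound pretreatment at room temperature / Measured by: kinetic FluxOR fluorescence, 10 s baseline plus 110 s post-stimulus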
AI-2 QS mod – Vibrio harveyi AI-2 quorum sensing modulators, primary screen, JMH597 strain, luminescence/OD600 ratio. Vibrio harveyi JMH597 AI-2 luminescence/OD600 ratio, 9 h; active compounds read low; strain lacks LuxN and CqsS sensors; 0 = neutral-control median. activity change, % at 7.5 µM. 300,000 tested, 0.4% active. AID 2094, 2009; in the data active means activity change below about -75%, passing the limit was not always enough;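 further: luminescence divided by OD600 gain over 9 h not by final OD600 alone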
KCNQ1 block – inhibitors of human KCNQ1 channel, primary screen, cell-based, thallium flux, high-throughput; Potassium voltage-gated channel subfamily KQT member 1 (Homo sapiens), P51787; CHO-K1 KCNQ1, FluxOR thallium flux fluorescence; active compounds read high; B-score at 10 µM; 310,000 tested, 1.3% active; AID 2642, 2010;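 active means compounds whose thallium flux B-score, printed positive for inhibition, exceeds three library SD while starting fluorescence stays within three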;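 further: channel opened by potassium depolarization with thallium stimulus after 20 min compound exposure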
Each line names hits and unclear results; the compound was inactive in the other large screens. Only some compounds are listed: those with a hit (about 4.2% of all), similar ones and a draw of the others.

CC1=NN(c2ccccc2)C(=O)/C1=C/c1ccc(-c2ccc(C)c(C(=O)O)c2)o1	hERG protect 16 (no result: Cl transport mod)
O=C1S/C(=C\c2ccc(O)c([N+](=O)[O-])c2)C(=O)N1Cc1cccc([N+](=O)[O-])c1	KCNQ1 block 11 (no result: Cl transport mod)
COc1ccc(NC(C)=O)cc1S(=O)(=O)N1CC=C(c2ccccc2)CC1	none (no result: hERG protect, Cl transport mod, KCNQ1 pot, AI-2 QS mod, KCNQ1 block)
C#CCOCCOCCOCCNc1nc(N2CCN(C(=O)[C@H](CCC(=O)O)n3cc(C(N)[C@H](C)CC)nn3)CC2)nc(N2CCN(C(=O)[C@H](CCC(=O)O)n3cc(C(N)[C@H](C)CC)nn3)CC2)n1 (stereo partly drawn)	none
S=C(NCCSCc1c(Cl)cccc1Cl)Nc1ccccc1	none
c1ccc(NCc2ccccn2)cc1	none
COC1=C(Nc2ccccc2)C(=O)c2ccccc2C1=O	none
COCc1nnc(NC(=O)c2ccc(S(=O)(=O)N3CCCc4ccccc43)cc2)o1	none
CCOc1cc(N2CCOCC2)c(OCC)cc1NC(=O)CCC1CCCC1	hERG protect 6.9
CC(C)COc1ccc(CNC(=S)Nc2ccccc2)cc1Cl	none (no result: Cl transport mod)
Cc1nc(SCC(=O)N2CCCCC2)c2c(C)c(C)sc2n1	Mot1-301 SUMO 309.5 (no result: Cl transport mod)
CC(C)c1ccc(C2C3CSCC=C3C(C#N)=C(N)C2(C#N)C#N)cc1 (stereo not drawn)	KCNQ1 block 12 (no result: Cl transport mod)
CCN1C(=O)/C(=C2\SC(=S)N(NC(=O)c3ccccc3O)C2=O)c2ccccc21	KCNQ1 block 10
COc1ccc(Br)cc1C(=O)Nc1cccc(-c2nnc(-c3ccco3)o2)c1	Mot1-301 SUMO 331
C=CCN1C(=O)c2cccc3c(N4CCCCC4)ccc(c23)C1=O	none
CSc1ncccc1C(=O)OCC(=O)c1ccc(S(=O)(=O)N2CCCCC2)cc1	none (no result: Cl transport mod)
CC(C)c1ccc(NC(=S)N(C)CCc2ccccn2)cc1	hERG protect 29
CC(Sc1nc(N)cc(=O)[nH]1)C(=O)NC1CCCCC1 (stereo not drawn)	Mot1-301 SUMO active (no result: hERG protect, KCNQ1 pot, AI-2 QS mod, KCNQ1 block)
O=C(O)c1ccc2c(c1)C(=O)N(N1C(=O)c3ccccc3C1=O)C2=O	none
COc1ccc(NC(=O)CC2CCCC2)cc1S(=O)(=O)N1CCCCC1	none
Cc1ccc(-n2ncc3c2CC(C)(C)CC3NC(=O)c2c(C)noc2C)cc1 (stereo not drawn)	none (no result: Cl transport mod)
Cc1cccc(OCCn2c(=S)[nH]c3ccccc32)c1	Cl transport mod 8.9
COc1ccccc1CN1C[C@@H]2C[C@@H](c3[nH]c4c(C)cccc4c3C)N3CCC[C@@]23C1=O	none
O=[N+]([O-])c1ccc(N/N=C/c2ccccc2O)cc1	none (no result: Cl transport mod)
COc1c(Cl)cc(Cl)cc1C(=O)Nc1ccc(CN2CCCCC2)cc1	none
COc1ccc(S(=O)(=O)N2CCC(C(=O)NN3CCCCC3)CC2)cc1OC	none (no result: hERG protect, Cl transport mod, KCNQ1 pot, AI-2 QS mod, KCNQ1 block)
CCOC(=O)c1c(C)cccc1OCC(N)=O	hERG protect 6.2
O=C(C[n+]1ccc(-c2cc(C(=O)Nc3cccc(C(F)(F)F)c3)c3ccccc3n2)cc1)c1cccc([N+](=O)[O-])c1	KCNQ1 block 7
OCCN1CCN(c2ncnc3c2sc2nc(N4CCOCC4)c4c(c23)CCC4)CC1	none
CCOC(=O)c1ccc(NC(=O)c2nn(C)cc2Br)cc1	none (no result: Cl transport mod)
Cc1ncc(CO)c(/C=N/NC(=S)Nc2cccc(Cl)c2)c1O	KCNQ1 block 6
Cc1occc1C(=O)Nc1cccc([N+](=O)[O-])c1	hERG protect 8.6
NC(=O)CCS(=O)(=O)c1ccccc1	none
Cc1nn(Cc2c(F)c(F)c(F)c(F)c2F)c(C)c1NC(=O)c1nn(C)cc1Br	none (no result: Cl transport mod)
CC(CC12CC3CC(CC(C3)C1)C2)NCc1ccccc1O (stereo not drawn)	KCNQ1 block 6 (no result: Cl transport mod)
CCCOC(=S)NC(=O)c1sc2ccccc2c1Cl	hERG protect 15, Cl transport mod 60, KCNQ1 pot 49
CCOc1cc(N2CCOCC2)c(OCC)cc1NC(=O)CN1C(=O)C2CC=CCC2C1=O (stereo not drawn)	hERG protect 7.2 (no result: Mot1-301 SUMO)
Oc1c(CN2CCOCC2)cc(-c2ccccc2)cc1CN1CCOCC1	hERG protect 35
Cc1cccc(Nc2nc(N)c([N+](=O)[O-])c(NCc3ccccc3)n2)c1	KCNQ1 block 7
COc1ccc(-n2c(C)cc(C(=O)CCl)c2C)cc1	KCNQ1 pot 8, AI-2 QS mod -87
CC(/C=N/n1c(-c2ccncc2)n[nH]c1=S)=C\c1ccco1	none
CCCc1c(C)nc(N2CCN(c3cccc(OC)c3)CC2)[nH]c1=O	hERG protect 5.9 (no result: Cl transport mod)
CN(C)CCCn1c(N)c(S(=O)(=O)c2ccccc2)c2nc3ccccc3nc21	none
CCc1ccc2c(c1)c(N=NC1=NC(=O)CS1)c(O)n2C	Cl transport mod 9.4, KCNQ1 pot 13
CCC(CC)=NNc1cccc([N+](=O)[O-])c1	none
CCCCCCCCCCn1ccc(=N)cc1	KCNQ1 block 9
CCOC(=O)C1CCN(C(=O)Cc2c(C(=O)O)n(CC)c3ccccc23)CC1	hERG protect 5.5
O=c1c(C(c2ccccc2)c2c(O)sc3ccccc3c2=O)c(O)sc2ccccc12	Cl transport mod 21
O=C(/C=C/c1ccccc1)NC(=S)Nc1ccc(N2CCOCC2)c(Cl)c1	none (no result: Cl transport mod)
CCC(C)NC(=O)c1ccc([N+](=O)[O-])c(Cl)c1 (stereo not drawn)	none
Cn1nc(C(F)(F)F)c2cc(NC(=O)OCc3ccc(C(C)(C)C)cc3)sc21	KCNQ1 block 7 (no result: Mot1-301 SUMO)
Cc1ccc(S(=O)(=O)NNC(=O)CCC(=O)Nc2ccc(C)c(C)c2)cc1	Mot1-301 SUMO 350 (no result: Cl transport mod)
COC(=O)CSc1nnc(CNC(=O)c2cccs2)n1-c1cc(OC)ccc1OC	none (no result: hERG protect, KCNQ1 pot, AI-2 QS mod, KCNQ1 block)
O=C(NNC(=O)c1cc(-c2cccnc2)nc2ccccc12)Nc1ccc(Cl)cc1	KCNQ1 block 12
O=C1NCCCc2c1oc1ccc(O)cc21	none
Cc1ccc2ncccc2c1NC(=S)NC(=O)c1ccccc1	none
CCCN1CCC(=O)N([C@H](CN=[N+]=[N-])CC(C)C)CC1	none (no result: Cl transport mod)
CC1=NN(c2ccccc2)C(=O)/C1=C/c1ccc(Cl)cc1	KCNQ1 block 8 (no result: Cl transport mod)
S=c1nc(Cc2ccccc2)[nH]c2ccccc12	hERG protect 44, KCNQ1 pot 48 (no result: Cl transport mod)
CCCc1cc(C(=O)N/N=C/c2cccn2C)cs1	none (no result: Cl transport mod)
COc1ccc(-n2cc(-c3ccccc3)[nH]c2=S)cc1	Cl transport mod 18
COc1ccc(OC)c2sc(NC(=O)c3ccc(Cl)s3)nc12	none (no result: Cl transport mod)
